In ChEMBL document CHEMBL4354819, “Discovery of Novel Small Molecule Dual Inhibitors Targeting Toll-Like Receptors 7 and 8” (J Med Chem, 2019):
Activity calls are given as the source filed them. The calls are words filed in the database; no cut-off is given here.

Columns and labels:
Toll-like receptor 7 = biological target: T1, Toll-like receptor 7 (Homo sapiens, UniProt Q9NYK1); test: Inhibition of human TLR7 expressed in HEK293 cells assessed as reduction in R848-induced NFkappaB production incubated for 16 hrs by quanti-blue SEAP assay; type: cell-based
T1 sequence (Q9NYK1 whole entry): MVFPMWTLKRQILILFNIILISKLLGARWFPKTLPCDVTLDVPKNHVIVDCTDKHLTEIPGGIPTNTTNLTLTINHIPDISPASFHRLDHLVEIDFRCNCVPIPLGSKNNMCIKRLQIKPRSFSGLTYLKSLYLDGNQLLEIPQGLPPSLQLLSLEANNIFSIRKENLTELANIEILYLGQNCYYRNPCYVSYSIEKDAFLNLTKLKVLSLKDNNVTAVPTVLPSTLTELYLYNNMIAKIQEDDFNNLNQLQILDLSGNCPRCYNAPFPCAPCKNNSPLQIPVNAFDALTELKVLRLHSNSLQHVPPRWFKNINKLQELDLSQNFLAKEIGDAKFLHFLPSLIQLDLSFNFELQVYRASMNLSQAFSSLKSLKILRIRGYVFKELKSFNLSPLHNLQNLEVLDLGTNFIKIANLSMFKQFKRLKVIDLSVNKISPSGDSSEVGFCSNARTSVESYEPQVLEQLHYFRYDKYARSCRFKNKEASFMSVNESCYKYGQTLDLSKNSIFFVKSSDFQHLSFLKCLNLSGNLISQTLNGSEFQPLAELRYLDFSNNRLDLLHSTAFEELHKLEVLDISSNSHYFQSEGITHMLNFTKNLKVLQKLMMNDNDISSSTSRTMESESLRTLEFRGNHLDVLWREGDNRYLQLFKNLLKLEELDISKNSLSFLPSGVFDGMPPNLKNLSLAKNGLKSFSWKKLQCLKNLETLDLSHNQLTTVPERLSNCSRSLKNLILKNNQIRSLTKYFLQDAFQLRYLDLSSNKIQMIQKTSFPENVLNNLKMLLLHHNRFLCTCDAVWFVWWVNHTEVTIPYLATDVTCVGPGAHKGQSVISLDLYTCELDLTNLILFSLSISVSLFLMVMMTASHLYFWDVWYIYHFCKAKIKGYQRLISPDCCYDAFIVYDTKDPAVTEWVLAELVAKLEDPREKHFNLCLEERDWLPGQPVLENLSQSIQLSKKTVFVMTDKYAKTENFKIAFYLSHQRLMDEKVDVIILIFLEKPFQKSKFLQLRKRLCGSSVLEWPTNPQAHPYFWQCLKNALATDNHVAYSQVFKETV
Summary of the method: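 HEK 293-Blue cells stably expressing hTLR7 or hTLR8 with an inducible SEAP reporter were incubated 16 h with compound under 1 µg/mL R848 stimulation. SEAP was read at 620 nm. Data were normalized to the R848 control, and IC50 was taken from concentration-response curves. […] Mean ± s.d., n = 3 independent experiments.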

THP-1 [1] = test: Cytotoxicity against human THP1 cells transfected with human TLR7/8 assessed as reduction in cell viability at 0.5 to 20 uM incubated for 16 hrs by WST-1 assay; type: cell-based; details: thp-1, 16 h
RAW264.7 = test: Cytotoxicity against mouse RAW264.7 cells assessed as reduction in cell viability at 0.5 to 20 uM incubated for 16 hrs by WST-1 assay; type: cell-based; details: raw264.7, 16 h
[2] = biological target: T2, Toll-like receptor 8 (Homo sapiens) (UniProt Q9NR97); test: Inhibition of human TLR8 expressed in HEK293 cells assessed as reduction in ssRNA-induced NFkappaB production at 5 uM incubated for 16 hrs by quanti-blue SEAP assay; type: cell-based
T2 sequence (whole entry): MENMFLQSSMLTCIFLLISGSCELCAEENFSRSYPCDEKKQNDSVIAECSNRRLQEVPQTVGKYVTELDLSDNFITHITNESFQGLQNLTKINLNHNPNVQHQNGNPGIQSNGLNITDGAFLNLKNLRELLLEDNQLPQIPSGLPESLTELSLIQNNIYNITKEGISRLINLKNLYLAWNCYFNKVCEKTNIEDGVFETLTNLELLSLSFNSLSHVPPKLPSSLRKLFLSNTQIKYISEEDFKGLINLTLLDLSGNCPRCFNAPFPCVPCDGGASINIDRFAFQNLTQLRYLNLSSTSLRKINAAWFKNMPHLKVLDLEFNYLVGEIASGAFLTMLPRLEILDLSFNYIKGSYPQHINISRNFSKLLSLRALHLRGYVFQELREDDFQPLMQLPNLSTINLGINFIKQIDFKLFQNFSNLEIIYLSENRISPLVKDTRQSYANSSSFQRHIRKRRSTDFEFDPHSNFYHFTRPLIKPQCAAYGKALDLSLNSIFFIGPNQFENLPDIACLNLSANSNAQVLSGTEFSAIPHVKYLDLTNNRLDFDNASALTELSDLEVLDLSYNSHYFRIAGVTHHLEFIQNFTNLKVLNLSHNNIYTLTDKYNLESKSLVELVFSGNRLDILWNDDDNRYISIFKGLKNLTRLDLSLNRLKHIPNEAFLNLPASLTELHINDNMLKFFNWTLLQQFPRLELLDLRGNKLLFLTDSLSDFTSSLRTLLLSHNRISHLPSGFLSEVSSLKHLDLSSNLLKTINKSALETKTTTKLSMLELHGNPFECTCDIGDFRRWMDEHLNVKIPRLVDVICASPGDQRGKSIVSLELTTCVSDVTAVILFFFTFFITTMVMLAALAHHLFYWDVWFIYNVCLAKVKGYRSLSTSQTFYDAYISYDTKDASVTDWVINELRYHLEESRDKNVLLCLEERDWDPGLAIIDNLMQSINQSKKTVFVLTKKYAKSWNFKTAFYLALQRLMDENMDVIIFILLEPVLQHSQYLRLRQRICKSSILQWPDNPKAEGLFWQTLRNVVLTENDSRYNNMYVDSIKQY
Summary of the method: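 HEK 293 hTLR8 SEAP reporter cells were stimulated with ssRNA (ssRNA-Lyo-40) and incubated with compound for 16 h. Data were normalized as (raw − untreated)/(ligand + solvent − untreated), with ligand + solvent set as 100%. Mean ± s.d., n = 3 independent experiments.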

THP-1 [3] = test: Inhibition of IFN mediated immune response in human THP1 cells assessed as inhibition of 3p-hpRNA-induced RIG1 signalling pathway at 0.5 to 5 uM incubated for 16 hrs by luciferase assay; type: functional, cell-based
Summary of the method: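 THP1-Dual monocytes carrying Lucia luciferase and SEAP reporters were stimulated with 3p-hpRNA (RIG-I agonist) or Y-form dsDNA G3-YSD (cGAS agonist), with or without compound. Secreted Lucia luciferase luminescence was measured as the type I IFN read-out. Mean ± s.d., n = 3 independent experiments.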

[4] = biological target: T2, Toll-like receptor 8 (Homo sapiens); test: Inhibition of human TLR8 expressed in HEK293 cells assessed as reduction in TNFalpha production incubated for 24 hrs by ELISA; type: cell-based
[5] = biological target: T2, Toll-like receptor 8 (Homo sapiens); test: Inhibition of human TLR8 expressed in HEK293 cells assessed as reduction in IL1beta production incubated for 24 hrs by ELISA; type: cell-based

| IC50 (Toll-like receptor 7) [µM] | inhibition [2] | inhibition [4] | inhibition [5] | Structure (SMILES) | Activity (THP-1 [1]) | Activity (RAW264.7) | inhibition (THP-1 [3]) |
| --- | --- | --- | --- | --- | --- | --- | --- |
| > 20 | Active | Active | Active | O=[N+]([O-])c1c(I)cccc1Oc1ccc(-c2nnco2)cc1 | Non-Toxic | Non-Toxic | inactive |
| – | inactive | Active | Active | O=C(Nc1ccc(Oc2cncc(C(F)(F)F)c2)cc1)c1c(F)cccc1Cl | Non-Toxic | Non-Toxic | inactive |
| > 50 | inactive | Active | Active | O=C(Nc1ccc(Oc2cc(C(F)(F)F)cc(C(F)(F)F)c2)cc1)c1c(F)cccc1I | Non-Toxic | Non-Toxic | inactive |
| 2.88 | – | – | – | O=C(Nc1ccc(Oc2cc(C(F)(F)F)cc(C(F)(F)F)c2)cc1)c1c(F)cccc1Cl | – | – | – |
